B1: Osa-1-4 twister ribozyme (parent)
chain: CCGCCUAACACUGCCAAUGCCGGUCCCAAGCCCGGAUAAAAGUGGAGGGGGCGG

Variants of: B1
Test: self-cleavage, relative activity (ratio to wild type); higher = more cleavage; co-transcriptional
Method in brief: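 A DNA template for a 54-nucleotide Oryza sativa twister ribozyme was synthesised with 97 % wild-type base and 1 % of each other base at the 48 positions downstream of the cleavage site. It was transcribed in vitro for 2 h at 37 °C, allowing co-transcriptional self-cleavage, then reverse-transcribed with a template-switching oligonucleotide, PCR-amplified and deep-sequenced. Cleavage status was scored from reads with or without upstream sequence. Relative activity is fraction cleaved normalised to wild type.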

Variant | self-cleavage
A10G G48U | 0.06
A10G G49A | 0.07
A10G G49C | 0.07
A10G G49U | 0.09
A10G G50A | 0.49
A10G G50C | 0.82
A10G G50U | 0.98
A10G G51A | 0.28
A10G G51C | 0.08
A10G G51U | 0.18
A10G G53A | 0.41
A10G G53C | 0.07
A10G G53U | 0.22
A10G G54A | 0.9
A10G G54C | 0.85
A10G G54U | 0.89
A10G U12A | 0.21
A10G U12C | 0.12
A10G U12G | 0.2
A10G U18A | 0.85
A10G U18C | 0.68
A10G U18G | 0.66
A10G U24A | 0.09
A10G U24C | 0.1

Variant | self-cleavage
A10G U24G | 0.04
A10G U37A | 0.67
A10G U37C | 0.95
A10G U37G | 0.87
A10G U43A | 0.79
A10G U43C | 0.96
A10G U43G | 0.3
A10U | 0.05
A10U A7C | 0.02
A10U A7G | 0.08
A10U A7U | 0.03
A10U A8C | 0.03
A10U A8G | 0.05
A10U A8U | 0.04
A10U A16C | 0.03
A10U A16G | 0.06
A10U A16U | 0.06
A10U A17C | 0.04
A10U A17G | 0.07
A10U A17U | 0.08
A10U A28C | 0.03
A10U A28G | 0.04
A10U A28U | 0.05
A10U A29C | 0.01

Variant | self-cleavage
A10U A29G | 0.03
A10U A29U | 0.03
A10U A36C | 0.03
A10U A36G | 0.05
A10U A36U | 0.04
A10U A38C | 0.06
A10U A38G | 0.07
A10U A38U | 0.05
A10U A39C | 0.04
A10U A39G | 0.08
A10U A39U | 0.12
A10U A40C | 0.01
A10U A40G | 0.05
A10U A40U | 0.05
A10U A41C | 0.04
A10U A41G | 0.04
A10U A41U | 0.07
A10U A46C | 0.02
A10U A46G | 0
A10U A46U | 0.03
A10U C9A | 0.04
A10U C9G | 0.07
A10U C9U | 0.05
A10U C11A | 0.04

Variant | self-cleavage
A10U C11G | 0.03
A10U C11U | 0.05
A10U C14A | 0.02
A10U C14G | 0.03
A10U C14U | 0.04
A10U C15A | 0.03
A10U C15G | 0.03
A10U C15U | 0.04
A10U C20A | 0.05
A10U C20G | 0.03
A10U C20U | 0.05
A10U C21A | 0.03
A10U C21G | 0.02
A10U C21U | 0.07
A10U C25A | 0.03
A10U C25G | 0.02
A10U C25U | 0.05
A10U C26A | 0.01
A10U C26G | 0.05
A10U C26U | 0.04
A10U C27A | 0.02
A10U C27G | 0.04
A10U C27U | 0.05
A10U C31A | 0

Variant | self-cleavage
A10U C31G | 0.03
A10U C31U | 0.05
A10U C32A | 0.01
A10U C32G | 0.04
A10U C32U | 0.02
A10U C33A | 0.02
A10U C33G | 0.01
A10U C33U | 0.04
A10U C52A | 0.04
A10U C52G | 0.07
A10U C52U | 0.05
A10U G13A | 0.01
A10U G13C | 0.01
A10U G13U | 0
A10U G19A | 0.05
A10U G19C | 0.01
A10U G19U | 0.02
A10U G22A | 0.05
A10U G22C | 0.02
A10U G22U | 0.03
A10U G23A | 0.03
A10U G23C | 0.02
A10U G23U | 0.01
A10U G30A | 0.01

Variant | self-cleavage
A10U G30C | 0.01
A10U G30U | 0.01
A10U G34A | 0.05
A10U G34C | 0.03
A10U G34U | 0.03
A10U G35A | 0.06
A10U G35C | 0.03
A10U G35U | 0.04
A10U G42A | 0.04
A10U G42C | 0.04
A10U G42U | 0.02
A10U G44A | 0.03
A10U G44C | 0.09
A10U G44U | 0.08
A10U G45A | 0.03
A10U G45C | 0.02
A10U G45U | 0.02
A10U G47A | 0.02
A10U G47C | 0.02
A10U G47U | 0.02
A10U G48A | 0.02
A10U G48C | 0.01
A10U G48U | 0.01
A10U G49A | 0.04

Variant | self-cleavage
A10U G49C | 0.01
A10U G49U | 0.02
A10U G50A | 0.05
A10U G50C | 0.03
A10U G50U | 0.04
A10U G51A | 0.04
A10U G51C | 0.02
A10U G51U | 0.03
A10U G53A | 0.04
A10U G53C | 0.02
A10U G53U | 0.03
A10U G54A | 0.06
A10U G54C | 0.04
A10U G54U | 0.21
A10U U12A | 0.05
A10U U12C | 0.02
A10U U12G | 0.02
A10U U18A | 0.03
A10U U18C | 0.05
A10U U18G | 0.07
A10U U24A | 0.03
A10U U24C | 0.02
A10U U24G | 0.01

Source: the RNAGym collection of RNA variant scans (doi:10.1002/anie.201605470)
